Series [1] relates to Mus musculus. In words: Toxicity in Plasmodium berghei NK65 infected BALB/c mice (Mus musculus) at 50 mg/kg, perorally qd for 4 days measured on day 5 postinfection. The class given is organism-based. Details: dose 50 mg/kg, route oral. The settings on record: in vivo, po, 96 h. A digest of the protocol: (§1)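 P. berghei-infected female BALB/c mice dosed by oral gavage in 0.5% CMC/0.4% Tween-80/0.5% benzyl alcohol. Tail bleeds and body weighing done daily. Animals monitored for ill effects and euthanized when the no-drug controls lost 20% of their pre-infection body weight.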

Series [2] concerns Liver microsomes. The conditions noted are these: human, 1 µM.
The nature of series [3]: Half life in Swiss mouse at 50 mg/kg, po administered as single dose. The conditions noted are these: in vivo. Also on record: dose 50 mg/kg, route oral. Format: ADME, organism-based. A digest of the protocol: (§2)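 Nonfasted male Swiss outbred mice, 23-33 g, fed ad libitum. Single oral gavage as a suspension in 0.5% CMC, 0.5% benzyl alcohol, 0.4% Tween-80. One cardiac-puncture blood sample per mouse per time point. Plasma analysed by LC-MS/MS after acetonitrile precipitation, with diazepam as internal standard and a plasma calibration curve. PK parameters taken from mean concentration-time profiles.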

In series [4] the test system is Mus musculus. In words: Toxicity in Swiss mouse at 20 mg/kg, po administered as single dose. The conditions noted are these: in vivo. Details: dose 20 mg/kg, route oral. Format: organism-based. The essentials: (§3)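 Nonfasted male Swiss outbred mice, 23-33 g, given a single oral gavage dose suspended in 0.5% CMC/0.5% benzyl alcohol/0.4% Tween-80, then watched for adverse reactions over the plasma sampling period.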

Series [5] deals with Mus musculus. In words: Plasma concentration in Swiss mouse at 20 mg/kg, po administered as single dose. The class given is ADME, organism-based. Details: dose 20 mg/kg, route oral. The settings on record: in vivo. A digest of the protocol: as §2
Series [6] relates to Mus musculus. Briefly: Plasma concentration in Swiss mouse at 50 mg/kg, po administered as single dose. The conditions noted are these: in vivo. Format: ADME, organism-based. Details: dose 50 mg/kg, route oral. A digest of the protocol: as §2
Series [7] relates to Plasmodium berghei. In words: (§4) Antimalarial activity as reduced growth at day 5 in Plasmodium berghei NK65 infected BALB/c mice (Mus musculus) at 50 mg/kg peroral dose over 4 days. Format: functional. Also on record: scale not given: the % may be the effect or the level left. The conditions noted are these: route oral. The essentials:
(§5)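 Female BALB/c mice, 8-10 weeks old, infected ip with 2 × 10^7 infected erythrocytes 24 h before the first dose; ≥0.1% parasitemia confirmed first. Dosing by oral gavage in 0.5% CMC/0.4% Tween-80/0.5% benzyl alcohol, once daily (n = 3) or twice daily (n = 5) on days 1-4, with vehicle controls. Parasitemia counted daily from Wright-Giemsa thin tail-blood smears; suppression reported on day 5.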

Series [8] relates to Plasmodium berghei. Described as §4. Details: scale not given: the % may be the effect or the level left. Format: functional. The settings on record: route oral. The essentials: as §5
This is another data set of the same source.

Series [9] deals with Mus musculus. In words: Toxicity in Swiss mouse at 50 mg/kg, po administered as single dose. Also on record: dose 50 mg/kg, route oral. The class given is organism-based. The settings on record: in vivo. The essentials:
as §3

Series [10] deals with Mus musculus. Briefly: Toxicity in Plasmodium berghei NK65 infected BALB/c mice (Mus musculus) at 50 mg/kg, perorally bid for 4 days measured on day 5 postinfection. The class given is organism-based. Details: dose 50 mg/kg, route oral. The settings on record: in vivo, po, 96 h. The essentials:
as §1

Series [11] in a line: Plasma concentration in Swiss mouse at 50 mg/kg, po administered as single dose for 16 hrs. Details: dose 50 mg/kg, route oral. Format: ADME, organism-based. The essentials: as §2
The test system of series [12] is Liver microsomes. The conditions noted are these: human, 1 µM. This is another data set of the same source.
The nature of series [13]: Plasma concentration in Swiss mouse at 50 mg/kg, po administered as single dose for 240 mins. Format: ADME, organism-based. Also on record: dose 50 mg/kg, route oral. The settings on record: read-out: C0. A digest of the protocol: as §2
Series [14] concerns Plasmodium berghei. Briefly: Antimalarial activity as reduced parasitaemia against Plasmodium berghei NK65 infected BALB/c mice (Mus musculus) at 100 mg/kg peroral dose at 10x4hrs then 6x6hrs. The class given is functional, organism-based. Also on record: dose 100 mg/kg. The essentials:
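Female BALB/c mice, 8-10 weeks old, infected ip with 2 × 10^7 infected erythrocytes 24 h before dosing; ≥0.1% parasitemia verified. Oral gavage in 0.5% CMC/0.4% Tween-80/0.5% benzyl alcohol every 4 h × 10 doses, then every 6 h × 6 doses (n = 6 per group), against vehicle controls. Parasitemia counted daily by light microscopy of Wright-Giemsa stained thin tail-blood smears.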

The subject of series [15] is Mus musculus. Briefly: Toxicity in Plasmodium berghei NK65 infected BALB/c mice (Mus musculus) at 100 mg/kg, perorally administered every 4 hrs x 10 doses followed by every 6 hrs x 6 doses schedule. The conditions noted are these: in vivo, po. Format: organism-based. Also on record: dose 100 mg/kg, route oral. The essentials: as §1

Activity calls are given as the source filed them. No cut-off for these calls is given here.

These results are taken from ChEMBL document CHEMBL1153392, “Identification of a metabolically stable triazolopyrimidine-based dihydroorotate dehydrogenase inhibitor with antimalarial activity in mice” (J Med Chem, 2009).

What is called half-life is how long it takes for the measured level to halve.

As to `Cc1cc(Nc2ccc(C(F)(F)F)cc2)n2ncnc2n1`, the Activity result is on record as “Non-toxic” in the series on Mus musculus [1]; “Non-toxic” in the series on Mus musculus [4]; 95% with Plasmodium berghei [7]; 71% with Plasmodium berghei [8]; “Non-toxic” with Mus musculus [9]; “Non-toxic” in the series on Mus musculus [10]. In the series on Liver microsomes [2], this molecule registered a CL of 7.5 µL/min/mg. The same molecule showed a half-life in [3] of 3 h. In addition, the values for the concentration in the series on Mus musculus [5] and in the series with Mus musculus [6] were 7900 nM and 27600 nM, respectively. In series [11], this molecule returned a concentration at 16 h of 1000 nM. In the series with Liver microsomes [12], this molecule returned a t1/2 of 3.83 h.
For the molecule `Cc1cc(Nc2ccc3cc4ccccc4cc3c2)n2ncnc2n1`, the CL with Liver microsomes [2] came out at 37 µL/min/mg. The same molecule returned a concentration in the series with Mus musculus [6] of 2000 nM. In series [13], the concentration at 4 h was found to be 1000 nM. Moreover, in the series with Plasmodium berghei [14], the outcome was inactive. For the same molecule, the Activity entry with Mus musculus [15] was “Non-toxic”. Further, the t1/2 in the series with Liver microsomes [12] was found to be 0.717 h.
Molecule `Cc1cc(Nc2ccc3ccccc3c2)n2ncnc2n1` yielded a CL with Liver microsomes [2] of 96 µL/min/mg. The concentration in the series with Mus musculus [6] came out at 2000 nM. Further, in the series on Plasmodium berghei [14], the outcome was inactive. Besides, the Activity entry in the series on Mus musculus [15] is listed as “Non-toxic”. Also, the t1/2 with Liver microsomes [12] is 0.3 h.
